Data from ChEMBL document CHEMBL1156065, “Structure-activity relationship study on alpha1 adrenergic receptor antagonists from beer” (Bioorg Med Chem Lett, 2009).

How the values were obtained:
[1] = target: T1, Alpha-1A adrenergic receptor (Rattus norvegicus, UniProt P43140); assay: Displacement of [3H]prazosin from rat salivary gland alpha1A adrenoceptor
T1 sequence (P43140 whole entry): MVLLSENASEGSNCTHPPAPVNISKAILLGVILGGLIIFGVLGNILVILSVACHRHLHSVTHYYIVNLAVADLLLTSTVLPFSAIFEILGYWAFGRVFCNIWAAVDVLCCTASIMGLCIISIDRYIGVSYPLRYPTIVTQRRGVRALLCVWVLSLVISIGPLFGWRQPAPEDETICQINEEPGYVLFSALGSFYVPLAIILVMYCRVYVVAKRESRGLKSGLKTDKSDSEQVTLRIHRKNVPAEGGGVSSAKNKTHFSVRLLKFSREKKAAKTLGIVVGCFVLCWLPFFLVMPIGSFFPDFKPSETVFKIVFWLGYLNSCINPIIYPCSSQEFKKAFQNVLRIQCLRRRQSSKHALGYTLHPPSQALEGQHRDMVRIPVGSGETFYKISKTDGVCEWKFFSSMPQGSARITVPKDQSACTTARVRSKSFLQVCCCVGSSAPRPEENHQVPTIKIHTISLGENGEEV
Method in brief: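 Rat salivary gland homogenate incubated with test samples and 0.06 nM [3H]-prazosin at 22 °C for 60 min. Stopped by vacuum filtration through glass-fiber filters, washed with 50 mM Tris–HCl, counted by liquid scintillation. Nonspecific binding defined with phentolamine and subtracted from total binding. IC50 taken as the concentration inhibiting specific binding by 50%.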

[2] = target: T1, Alpha-1A adrenergic receptor; assay: Antagonist activity at rat alpha1A adrenoceptor assessed as inhibition of phenylephrine-induced contraction of caudal artery; type: functional, tissue-based
Method in brief: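 Isometric tension at 1 g resting load, equilibrated 30 to 60 min with repeated washes. Contraction induced by submaximal phenylephrine. After the response stabilized, test sample was added at increasing concentrations, up to 15 min per concentration or until the response was stable.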

SMILES | IC50 [1] [µM] | IC50 [2] [µM]
COC(=O)[C@@H]1c2cc(/C=C/C(=O)NCCCCNC(=N)N)ccc2O[C@H]1c1ccc(O)cc1 | 0.56 | 9.72
N=C(N)NCCCCNC(=O)/C=C/c1ccc2c(c1)[C@@H](C(=O)NCCCCNC(=N)N)[C@H](c1ccc(O)cc1)O2 | 0.29 | 14.3
COC(=O)[C@H]1c2cc(/C=C/C(=O)NCCCCNC(=N)N)ccc2O[C@@H]1c1ccc(O)cc1 | 2.16 | 42.2
N=C(N)NCCCCNC(=O)[C@@H]1c2cc(/C=C/C(=O)O)ccc2O[C@H]1c1ccc(O)cc1 | > 100 | > 100
N=C(N)NCCCCNC(=O)/C=C/c1ccc2c(c1)[C@@H](C(=O)NCCCCNC(=N)N)[C@@H](c1ccc(O)cc1)O2 | 2.44 | 17.7
N=C(N)NCCCCNC(=O)/C=C/c1ccc(O)cc1 | 57.6 | > 100
N=C(N)NCCCCNC(=O)[C@H]1c2cc(/C=C/C(=O)O)ccc2O[C@@H]1c1ccc(O)cc1 | > 100 | > 100
N=C(N)NCCCCNC(=O)/C=C/c1ccc2c(c1)[C@H](C(=O)NCCCCNC(=N)N)[C@H](c1ccc(O)cc1)O2 [APERIDINE] | 0.42 | 4.9
N=C(N)NCCCCNC(=O)/C=C/c1ccc2c(c1)[C@H](C(=O)NCCCCNC(=N)N)[C@@H](c1ccc(O)cc1)O2 [HORDATINE A] | 0.31 | 19.3
